7 molecules from ChEMBL document CHEMBL2384900, “Synthesis and cytotoxicity of oligomycin A derivatives modified in the side chain” (Bioorg Med Chem, 2013) can be followed below.

One experiment deals with K562. In words: Cytotoxicity against human K562 cells after 72 hrs by MTT assay. The class given is functional, cell-based. The note with it: K562, 72 h. The gist of the method:
(§1)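 Cells are exposed to compound for 72 h, and viability is then read by MTT assay. IC50 is reported as the mean of 3 independent measurements with SD. hFB-hTERT6 is a non-malignant human skin fibroblast line.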

A further experiment concerns HCT-116. The experiment in a line: Cytotoxicity against human HCT116 cells after 72 hrs by MTT assay. The class given is functional, cell-based. The note with it: HCT-116, 72 h. Summed up: as §1
For experiment [1], the system named is Streptomyces fradiae. In words: Antibacterial activity against Streptomyces fradiae ATCC 19609 at 0.1 nmol/disk after 24 hrs. The format is functional. The gist of the method: (§2)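 Disk diffusion assay. Streptomyces fradiae spores are mixed into MG soft agar (0.7% agar, pH 7.5) and poured over MG agar plates (2% agar), 10⁷ spores per dish. After the agar sets, paper disks impregnated with compound are placed on the plates. Plates are incubated 24 h at 28 °C, and the diameter of the growth-inhibition halo around each disk is measured.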

A short description of experiment [2]: Cytotoxicity against human hFB-hTERT6 cells after 72 hrs by MTT assay. The class given is cell-based. The note with it: hFB-hTERT6, 72 h. Summed up: as §1
In general terms: Tetrazolium dyes change colour on reduction, which living cells bring about.

In experiment [3] the test system is Streptomyces fradiae. The experiment in a line: Antibacterial activity against Streptomyces fradiae ATCC 19609 at 1 nmol/disk after 24 hrs. The class given is functional. Summed up:
as §2

Experiment [4] has as its system Streptomyces fradiae. The experiment in a line: Antibacterial activity against Streptomyces fradiae ATCC 19609 at 10 nmol/disk after 24 hrs. The class given is functional. The gist of the method: as §2
In experiment [5] the test system is Streptomyces fradiae. The experiment in a line: Antibacterial activity against Streptomyces fradiae ATCC 19609 at 100 nmol/disk after 24 hrs. The class given is functional. Summed up:
as §2

Experiment [6] has as its system Streptomyces fradiae. The experiment in a line: Antibacterial activity against Streptomyces fradiae ATCC 19609 at 0.001 nmol/disk after 24 hrs. The format is functional. The gist of the method:
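Disk diffusion on S. fradiae: spore suspension mixed into MG soft agar (0.7%), pH 7.5, poured over MG agar (2%) at 10⁷ spores per dish; after solidification, paper disks carrying test compound laid on lawn; grown 24 h at 28 °C; growth-inhibition halo diameter around disks measured.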

For the molecule `CC[C@H]1/C=C/C=C/C[C@@H](C)[C@H](O)[C@@](C)(O)C(=O)[C@@H](C)[C@H](O)[C@@H](C)C(=O)[C@@H](C)[C@H](O)[C@@H](C)/C=C/C(=O)O[C@@H]2[C@H](C)[C@H](CC1)O[C@]1(CC[C@H](C)[C@H](C[C@@H](C)OS(C)(=O)=O)O1)[C@H]2C`, the IC50 with K562 was 5800 nM; in the experiment on HCT-116 it was 6400 nM. In addition, the “diameter of the inhibition zone (DIZ)” value in the experiment on Streptomyces fradiae [1] is 9.5 mm.

Take `CC[C@H]1/C=C/C=C/C[C@@H](C)[C@H](O)[C@@](C)(O)C(=O)[C@@H](C)[C@H](O)[C@@H](C)C(=O)[C@@H](C)[C@H](O)[C@@H](C)/C=C/C(=O)O[C@@H]2[C@H](C)[C@H](CC1)O[C@]1(CC[C@H](C)[C@H](C[C@H](C)N=[N+]=[N-])O1)[C@H]2C`: the IC50 in experiment [2] stood at 1900 nM; with K562 it was 140 nM; in the experiment with HCT-116, 200 nM. Further, in the experiment with Streptomyces fradiae [3], the “diameter of the inhibition zone (DIZ)” value was found to be 7.5 mm.

For the molecule `CC[C@H]1/C=C/C=C/C[C@@H](C)[C@H](O)[C@@](C)(O)C(=O)[C@@H](C)[C@H](O)[C@@H](C)C(=O)[C@@H](C)[C@H](O)[C@@H](C)/C=C/C(=O)O[C@@H]2[C@H](C)[C@H](CC1)O[C@]1(CC[C@H](C)[C@H](C[C@H](C)n3cc(-c4ccccc4)nn3)O1)[C@H]2C`, the figures for the IC50 (in experiment [2]; with K562) were 3000 nM and 150 nM, respectively. Moreover, the “diameter of the inhibition zone (DIZ)” value in the experiment on Streptomyces fradiae [1] came to 7.5 mm.

For `CC[C@H]1/C=C/C=C/C[C@@H](C)[C@H](O)[C@@](C)(O)C(=O)[C@@H](C)[C@H](O)[C@@H](C)C(=O)[C@@H](C)[C@H](O)[C@@H](C)/C=C/C(=O)O[C@@H]2[C@H](C)[C@H](CC1)O[C@]1(CC[C@H](C)[C@H](C[C@H](C)n3cc(C(=O)OC)nn3)O1)[C@H]2C`, the concentration for half-maximal inhibition (IC50) was determined as 2000 nM in experiment [2] and 150 nM in the experiment with K562. Moreover, the “diameter of the inhibition zone (DIZ)” value in the experiment on Streptomyces fradiae [4] turned out to be 8 mm.

For `CC[C@H]1/C=C/C=C/C[C@@H](C)[C@H](O)[C@@](C)(O)C(=O)[C@@H](C)[C@H](O)[C@@H](C)C(=O)[C@@H](C)[C@H](O)[C@@H](C)/C=C/C(=O)O[C@@H]2[C@H](C)[C@H](CC1)O[C@]1(CC[C@H](C)[C@H](C[C@H](C)n3cc(C(=O)O)nn3)O1)[C@H]2C`, the 50% inhibitory concentration (IC50) in experiment [2] was over 50000 nM; in the experiment on K562 it was over 12500 nM. Also, the “diameter of the inhibition zone (DIZ)” value in the experiment on Streptomyces fradiae [5] is recorded as 8 mm.

For `CC[C@H]1/C=C/C=C/C[C@@H](C)[C@H](O)[C@@](C)(O)C(=O)[C@@H](C)[C@H](O)[C@@H](C)C(=O)[C@@H](C)[C@H](O)[C@@H](C)/C=C/C(=O)O[C@@H]2[C@H](C)[C@H](CC1)O[C@]1(CC[C@H](C)[C@H](C[C@H](C)n3cc(C(=O)NCCN(C)C)nn3)O1)[C@H]2C`, the 50% inhibitory concentration (IC50) in experiment [2] amounted to 2000 nM; with K562, 220 nM; with HCT-116 it was 700 nM. Further, in the experiment with Streptomyces fradiae [3], the “diameter of the inhibition zone (DIZ)” value worked out at 8 mm.

For the molecule `CC[C@@H]1/C=C/C=C/C[C@H](C)[C@H](O)[C@](C)(O)C(=O)[C@H](C)[C@@H](O)[C@H](C)C(=O)[C@H](C)[C@@H](O)[C@H](C)/C=C/C(=O)O[C@H]2[C@@H](C)[C@@H](CC1)O[C@@]1(CC[C@@H](C)[C@@H](C[C@H](C)O)O1)[C@@H]2C` [OLIGOMYCIN A], the half-maximal inhibitory concentration (IC50) in experiment [2] worked out at 7500 nM; in the experiment with K562 it was 160 nM; in the experiment on HCT-116 it was 1000 nM. The “diameter of the inhibition zone (DIZ)” value in the experiment with Streptomyces fradiae [6] was 10 mm.

The term IC50 denotes the concentration that inhibits the measured activity by half.
